Assay results reported in ChEMBL document CHEMBL1145465, “PhoU is a persistence switch involved in persister formation and tolerance to multiple antibiotics and stresses in Escherichia coli” (2007).

How the values were obtained:
Format in all cases: functional
Escherichia coli [1] = assay: Antibacterial activity against Escherichia coli K12 containing deletion deltaphoU mutant assessed as cell count in stationary phase at 3 ug/ml after 5 days
Procedure, shortened: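 Log-phase or stationary-phase cultures of the ΔphoU deletion mutant (Datsenko–Wanner construction) were exposed to norfloxacin 3 μg/ml in MOPS minimal medium, pH 5.0, at 37°C without shaking, for up to 10 days. Sampled aliquots were washed in saline and plated on LB agar for CFU/ml.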

Escherichia coli [2] = assay: Antibacterial activity against Escherichia coli K12 containing PhoU mutant assessed as cell count in log phase at 3 ug/ml after 5 days
Procedure, shortened: (§1)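 Log-phase or stationary-phase cultures were exposed to ampicillin (100 μg/ml) or norfloxacin (3 μg/ml) in MOPS minimal medium, pH 5.0, at 37°C without shaking, for 5 h to 10 days. Aliquots were saline-washed and plated on LB for CFU/ml.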

Escherichia coli [3] = assay: Antibacterial activity against Escherichia coli K12 PhoU wild type W3110 at 0.5 ug/ml after 48 hrs by disc diffusion method
Procedure, shortened: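 Kirby-Bauer disc assay. Log-phase LB culture (10⁸ bacteria) was spread for confluent growth on LB agar. 7 mm nitrocellulose discs soaked in antibiotic at the listed concentrations were laid on the agar. Inhibition zone diameter (mm) was measured after 48 h at 37°C.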

Escherichia coli [4] = assay: Antibacterial activity against Escherichia coli K12 PhoU wild type W3110 assessed as cell count in stationary phase at 3 ug/ml after 5 hrs; procedure, shortened: as §1
Escherichia coli [5] = assay: Antibacterial activity against Escherichia coli K12 PhoU wild type W3110 assessed as cell count in log phase at 3 ug/ml after 5 days; procedure, shortened: as §1
Escherichia coli [6] = assay: Antibacterial activity against Escherichia coli K12 containing deletion deltahipA mutant assessed as cell count in log phase at 100 ug/ml after 5 hrs
Procedure, shortened: (§2)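 Deletion mutants were made by the Datsenko–Wanner method. Log-phase or stationary-phase cultures were exposed to ampicillin at 100 μg/ml. CFU/ml was determined at the start and after 5, 24 and 72 h of exposure.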

Escherichia coli [7] = assay: Antibacterial activity against Escherichia coli K12 PhoU wild type W3110 assessed as cell count in stationary phase at 100 ug/ml after 1 week
Procedure, shortened: (§3)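 Log-phase or stationary-phase cultures exposed to ampicillin 100 μg/ml in MOPS minimal medium (pH 5.0) at 37°C without shaking, for 5 h up to 10 days. Aliquots were taken at each time point, washed in saline and plated on LB plates for viable CFU/ml.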

Escherichia coli [8] = assay: Antibacterial activity against Escherichia coli K12 containing deletion deltaphoR mutant assessed as cell count in stationary phase at 100 ug/ml after 24 hrs
Procedure, shortened: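 Wild-type W3110-derived deletion mutants were made by the Datsenko–Wanner method. Log-phase or stationary-phase cultures were exposed to ampicillin 100 μg/ml in MOPS minimal medium at pH 5.0, at 37°C without shaking. Aliquots were taken at set times, washed in saline and plated on LB for viable CFU/ml.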

Escherichia coli [9] = assay: Antibacterial activity against Escherichia coli K12 containing deletion deltahipA mutant assessed as cell count in stationary phase at 100 ug/ml after 5 hrs; procedure, shortened: as §2
Escherichia coli [10] = assay: Antibacterial activity against Escherichia coli K12 mutant JHU313 containing plasmid PhoU at 6 ug/ml after 48 hrs by disc diffusion method
Procedure, shortened: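 Kirby-Bauer disc assay: log-phase LB culture was spread on LB agar for confluent growth. 7-mm nitrocellulose discs were soaked in antibiotic at the listed concentration and placed on the agar. After 48 h at 37°C, the diameter of the inhibition zone was measured in mm.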

Escherichia coli [11] = assay: Antibacterial activity against Escherichia coli K12 containing deletion deltaphoBR mutant assessed as cell count in stationary phase at 100 ug/ml after 5 hrs; procedure, shortened: as §2
Escherichia coli [12] = assay: Antibacterial activity against Escherichia coli K12 containing deletion deltaphoBR mutant assessed as cell count in log phase at 100 ug/ml after 24 hrs; procedure, shortened: as §2
Escherichia coli [13] = assay: Antibacterial activity against Escherichia coli K12 PhoU wild type W3110 assessed as cell count in log phase at 100 ug/ml after 5 days; procedure, shortened: as §3

Row | SMILES | CFU (Escherichia coli [1]) [mL⁻¹] | CFU (Escherichia coli [2]) [mL⁻¹] | inhibition zone (IZ) (Escherichia coli [3]) [mm] | CFU (Escherichia coli [4]) | CFU (Escherichia coli [5]) | CFU (Escherichia coli [6]) | CFU (Escherichia coli [7]) | CFU (Escherichia coli [8]) | CFU (Escherichia coli [9]) | inhibition zone (IZ) (Escherichia coli [10]) [mm] | CFU (Escherichia coli [11]) | CFU (Escherichia coli [12]) | CFU (Escherichia coli [13]) [mL⁻¹]
1 | CCn1cc(C(=O)O)c(=O)c2cc(F)c(N3CCNCC3)cc21 [NORFLOXACIN] | 0 | 0 | 27 | 5 10^9/ml | 7 10^2/ml |  |  |  |  |  |  |  | 
2 | CC1(C)S[C@@H]2[C@H](NC(=O)[C@H](N)c3ccccc3)C(=O)N2[C@H]1C(=O)O [AMPICILLIN] |  |  |  |  |  | 1 10^4/ml | 5 10^6/ml | 1.5 10^9/ml | 6 10^9/ml | 32 | 3 10^9/ml | 2 10^3/ml | 0
